In the library only some 5.9% were active in any assay of this set; here they are far more common.
T cruzi growth-1: inhibitors of T. cruzi proliferation | T. cruzi beta-gal in NIH3T3, GalScreen luminescence, 90 h | inhibition, % at 8.34 µM | actives 5.9% (n = 77,000);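 active = mean inhibition above about 93%, with at least 55% of replicates each passing it, limit read from the data, passing the limit was not always enough; inconclusive = only one of those two conditions holds; inactive = neither condition holds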
IDH1 R132H inh: blocks human IDH1 R132H reductase activity | O75874 | diaphorase/resazurin fluorescence, 60 min | inhibition, % at 10 µM | actives 0.18% (n = 70,000) | AID 624101; in the data active = inhibition above about 34%; inconclusive = no clear call, values can overlap the other calls; inactive = below about 11%
Pf Dd2 growth: inhibitors of Plasmodium falciparum Dd2 growth; actives 2.3% (n = 94,000); P. falciparum Dd2 growth, SYBR Green, 72 h; hits give low values; activity change, % at 10 µM; in the data active = activity change below about -80%; inconclusive = no clear call, values can overlap the other calls
GASC1 inh: blocks human GASC-1 (KDM4C) demethylase activity; Q9H3R0; GST-KDM4C 2-372, H3K9me3 peptide, LANCE TR-FRET; inhibition, % at 12.5 µM; actives 0.15% (n = 96,000); AID 720574;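 active = mean replicate inhibition above about 25%, with at least 55% of replicates also reaching it, limit read from the data, passing the limit was not always enough; inconclusive = only one of those two conditions met; inactive = neither condition met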
Target sequence (Q9H3R0 2-372 limits assumed): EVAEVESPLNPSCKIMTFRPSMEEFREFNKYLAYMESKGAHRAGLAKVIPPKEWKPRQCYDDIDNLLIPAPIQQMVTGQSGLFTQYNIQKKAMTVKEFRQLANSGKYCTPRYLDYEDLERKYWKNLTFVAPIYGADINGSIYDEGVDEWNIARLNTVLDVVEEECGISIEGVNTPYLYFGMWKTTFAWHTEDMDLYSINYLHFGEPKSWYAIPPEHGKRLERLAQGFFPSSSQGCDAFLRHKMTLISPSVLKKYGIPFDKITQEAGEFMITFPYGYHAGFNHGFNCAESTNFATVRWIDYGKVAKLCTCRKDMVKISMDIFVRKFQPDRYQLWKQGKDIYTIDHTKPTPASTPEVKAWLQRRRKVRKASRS
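System: N-terminal GST-fused human GASC-1 (KDM4C) fragment, residues 2-372 / Amount: 10 nM GST-KDM4C in enzyme reaction / Also added: H3K9me3 peptide with Fe(II)/2OG / Times: 30 min demethylation and 1 h detection at room temperature / Signal: LANCE TR-FRET / Read-out basis: Fall in 671/618 emission ratio as inhibition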
T cruzi growth-2: blocks T. cruzi growth in NIH3T3 host cells; actives 72% (n = 5,600); T. cruzi beta-gal in NIH3T3, GalScreen luminescence, 90 h; inhibition, % at 8.35 µM; shares compounds with T cruzi growth-1; AID 651739;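 active = mean replicate inhibition above about 95% and at least 55% of replicates individually reaching it, limit read from the data; inconclusive = only one of the two criteria is met; inactive = neither criterion is met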
T cruzi growth-3: blocks T. cruzi growth in NIH3T3 host cells. shares compounds with T cruzi growth-1. T. cruzi beta-gal in NIH3T3, GalScreen luminescence, 90 h. inhibition, % at 2.09 µM. actives 21% (n = 5,600). AID 651740;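 active = mean inhibition above about 95%, with at least 55% of replicates also reaching it, limit read from the data; inconclusive = meets just one of the two conditions; inactive = meets neither condition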
3T3 cytotox: cytotoxicity in mouse NIH/3T3 fibroblasts | shares compounds with T cruzi growth-1 | NIH/3T3 viability, CellTiter-Glo ATP luminescence, 90 h | cytotoxicity (signal decrease), % at 8.35 µM | actives 14% (n = 5,600);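 active = mean signal decrease across replicates above about 35% based on untreated-well scatter, with enough replicates individually passing, limit read from the data; inconclusive = no rule stated though some were filed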
NIH3T3 tox 2: cytotoxicity in mouse NIH/3T3 fibroblasts; shares compounds with T cruzi growth-1; AID 651744; inhibition, % at 24.9 µM; NIH/3T3 viability, CellTiter-Glo ATP luminescence, 90 h; actives 56% (n = 5,600);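 active = mean loss of cell viability signal at or above a set limit, and enough replicates individually reaching it; inconclusive = meets only the mean limit or only the replicate share; inactive = meets neither condition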
Hits are given with their value; 0 = inactive; ? = inconclusive; - = not tested or not shown; + = active, no number.

SMILES	T cruzi growth-1	IDH1 R132H inh	Pf Dd2 growth	GASC1 inh	T cruzi growth-2	T cruzi growth-3	3T3 cytotox	NIH3T3 tox 2
COC1CC(OC2C(C)OC(OC3C(C)OC(OC4C(C)OC(O[C@H]5CC[C@@]6(C)C(=CC[C@]7(O)C6CC(OC(=O)c6ccccc6)[C@@]6(C)[C@]7(O)CC[C@@]6(O)C(C)=O)C5)CC4OC)CC3OC)CC2OC)OC(C)C1O (some centres undefined)	-	0	-	-	-	-	-	-
COc1ccc(CN2CCN(CCO)CC2)c(OC)c1C	-	0	-	-	-	-	-	-
COC(=O)[C@H]1[C@H](CO)[C@H]2Cn3c(ccc(C4=CCCCC4)c3=O)[C@@H]1N2Cc1ccccn1	101	-	0	0	0	0	0	0
N#Cc1cccc(-c2ccc([C@H]3[C@@H](CO)N4CCCCN(C(=O)Cc5ccccc5)C[C@@H]34)cc2)c1	110	-	0	0	103	0	0	0
CC(/C=C/C(=O)NO)=C\c1ccccc1OC[C@@H]1C=C2c3cccc4[nH]cc(c34)C[C@H]2N(C)C1	-	0	-	-	-	-	-	-
COC(=O)C[C@H]1CC[C@@H]2NC[C@H](O)COC[C@H]2O1	105	-	0	0	0	0	0	0
COC(=O)[C@@H]1[C@@H](CO)[C@@H]2Cn3c(ccc(-c4ccccc4F)c3=O)[C@H]1N2CC1CCCC1	+	-	-	0	0	0	0	42
O=C(Cc1ccncc1)N1CCCCN2[C@H](CO)[C@@H](c3ccc(-c4ccncc4)cc3)[C@H]2C1	116	-	0	0	0	0	0	0
O=C(Cc1ccccc1)N1CCCCN2[C@H](CO)[C@@H](c3ccc(-c4ccccc4)cc3)[C@H]2C1	100	-	0	0	?	0	0	105
CC(=O)O[C@@H](c1nc2ccccc2c(=O)n1[C@@H]1C[C@@]2(OC1=O)c1ccccc1N1C(=O)[C@H](C)N(O)[C@@H]12)C(C)C	-	0	-	-	-	-	-	-
CCCC#Cc1ccc([C@@H]2[C@@H](CO)N3CCCCN(C(=O)Cc4ccccn4)C[C@@H]23)cc1	110	-	0	0	?	0	0	0
O=C(Cc1ccccn1)N1CCCCN2[C@H](C1)[C@@H](c1ccc(C#Cc3ccccc3)cc1)[C@@H]2CO	99	-	0	0	105	0	41	104
N#Cc1cccc(-c2ccc([C@H]3[C@@H](CO)N4CCCCN(C(=O)Cc5ccccc5)C[C@H]34)cc2)c1	109	-	0	0	111	0	0	56
CO[C@H]1[C@H](O)[C@H](O[C@H]2CC[C@]3(C)C4CC[C@]5(C)[C@H](C6=CC(=O)OC6)CC[C@]5(O)C4CC[C@@H]3C2)O[C@@H](C)[C@@H]1O[C@@H]1O[C@H](CO[C@@H]2O[C@H](CO)[C@@H](O)[C@H](O)[C@H]2O)[C@@H](O)[C@H](O)[C@H]1O (some centres undefined)	-	0	-	-	-	-	-	-
CCCC#Cc1ccc([C@H]2[C@H]3CN(C(=O)Cc4ccccn4)CCCCN3[C@H]2CO)cc1	119	-	0	0	0	0	0	0
COC(=O)[C@@H]1[C@@H](CO)[C@@H]2Cn3c(ccc(C4=CCCCC4)c3=O)[C@H]1N2Cc1ccccn1	0	-	0	0	-	-	-	-
CCOC(=O)c1ncn2c1C1CCCN1C(=O)c1cc(OC)ccc1-2 (centres undefined)	-	0	-	-	-	-	-	-
N#Cc1cccc(-c2ccc([C@@H]3[C@H](CO)N4CCCCN(C(=O)Cc5ccncc5)C[C@@H]34)cc2)c1	0	-	0	0	-	-	-	-
COC(=O)[C@H]1[C@H](CO)[C@H]2Cn3c(ccc(-c4ccccc4)c3=O)[C@@H]1N2CC1CCCC1	-	-	0	0	-	-	-	-
N#Cc1cccc(-c2ccc([C@H]3[C@@H](CO)N4CCCCN(C(=O)Cc5ccncc5)C[C@H]34)cc2)c1	0	-	0	0	-	-	-	-
N#Cc1cccc(-c2ccc([C@@H]3[C@H](CO)N4CCCCN(C(=O)Cc5ccccc5)C[C@@H]34)cc2)c1	100	-	0	0	104	0	0	57
CCCN1CCc2cc(O)cc3c2[C@H]1Cc1ccc(O)c(O)c1-3	-	44	-	-	-	-	-	-

Screening results deposited in PubChem BioAssay by Broad Institute.
